Consider three molecules from ChEMBL document CHEMBL3407371, “Elimination of a cholecystokinin receptor agonist 'trigger' in an effort to develop positive allosteric modulators without intrinsic agonist activity” (Bioorg Med Chem Lett, 2015).

A word on the IC50: it is the midpoint of a concentration-inhibition curve. The EC50 is the concentration at which the effect is half-maximal.

Test [1] has as its target T1, Gastrin/cholecystokinin type B receptor (Homo sapiens) (UniProt P32239).
T1 sequence (whole entry): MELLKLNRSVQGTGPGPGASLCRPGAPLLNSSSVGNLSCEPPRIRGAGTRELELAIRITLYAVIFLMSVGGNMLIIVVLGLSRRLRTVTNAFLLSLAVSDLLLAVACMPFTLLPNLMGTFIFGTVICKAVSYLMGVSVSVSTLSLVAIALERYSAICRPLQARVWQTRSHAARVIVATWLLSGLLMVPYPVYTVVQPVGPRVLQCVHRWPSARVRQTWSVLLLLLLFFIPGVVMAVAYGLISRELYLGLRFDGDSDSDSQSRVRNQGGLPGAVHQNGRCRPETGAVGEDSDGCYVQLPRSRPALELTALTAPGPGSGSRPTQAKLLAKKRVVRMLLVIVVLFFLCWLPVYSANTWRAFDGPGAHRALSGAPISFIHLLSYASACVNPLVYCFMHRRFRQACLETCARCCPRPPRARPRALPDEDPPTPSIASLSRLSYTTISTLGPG
The experiment in a line: Activity at CCK2R (unknown origin) expressed in CHO cells assessed as stimulation of intracellular calcium responses. In kind it is functional, cell-based. In outline:
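Intact CHO cell lines stably expressing CCK1R or CCK2R; intracellular calcium measured after adding compound alone. […] Peak responses and EC50 values taken from concentration-response curves. Duplicate determinations, at least three independent experiments, means ± S.E.M.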
A general note: Calcium assays in cells follow changes in intracellular calcium, usually with a dye or a luminescent sensor.

The target of test [2] is T2, Cholecystokinin receptor type A (Homo sapiens) (UniProt P32238).
T2 sequence (whole entry): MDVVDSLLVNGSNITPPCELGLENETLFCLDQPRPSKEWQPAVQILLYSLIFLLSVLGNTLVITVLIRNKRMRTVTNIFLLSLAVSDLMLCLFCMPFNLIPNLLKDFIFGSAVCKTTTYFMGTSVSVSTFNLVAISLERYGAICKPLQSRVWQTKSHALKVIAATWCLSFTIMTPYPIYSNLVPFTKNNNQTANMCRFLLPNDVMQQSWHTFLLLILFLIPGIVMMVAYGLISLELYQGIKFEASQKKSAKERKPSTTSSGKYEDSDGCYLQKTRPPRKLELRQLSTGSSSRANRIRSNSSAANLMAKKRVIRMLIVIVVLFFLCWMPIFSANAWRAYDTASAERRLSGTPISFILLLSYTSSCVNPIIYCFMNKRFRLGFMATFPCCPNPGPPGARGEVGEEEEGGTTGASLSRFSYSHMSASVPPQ
To be noted: CHO, 1 uM.

Test [3] deals with T3, Cholecystokinin receptor type A (Homo sapiens, UniProt P32238, N98T). Type of test: cell-based, CHO.
For test [4], the target named is T4, Cholecystokinin receptor type A (Homo sapiens, UniProt P32238). In kind it is cell-based. To be noted: cho.
Test [5] addresses T5, Cholecystokinin receptor type A (Homo sapiens, UniProt P32238).
T5 sequence (P32238 whole entry): T2 sequence (whole entry)
In kind it is functional, cell-based. To be noted: cho.

In test [6] the target is T5, Cholecystokinin receptor type A. The experiment in a line: Activity at CCK1R (unknown origin) expressed in CHO cells assessed as stimulation of intracellular calcium responses. In kind it is functional, cell-based. In outline: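 Intact CHO cell lines stably expressing CCK1R or CCK2R; intracellular calcium measured after adding compound alone. Peak responses and EC50 values taken from concentration-response curves. Duplicate determinations, at least three independent experiments, means ± S.E.M.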

Test [7] has the same target. In kind it is cell-based, CHO.
Test [8] has as its target T6, Gastrin/cholecystokinin type B receptor (Homo sapiens, UniProt P32239).
T6 sequence (P32239 whole entry): T1 sequence (whole entry)
In kind it is cell-based, CHO.

The target in test [9] is T5, Cholecystokinin receptor type A. Type of test: cell-based, CHO. The source holds these as a separate data set.
For test [10], the target named is T6, Gastrin/cholecystokinin type B receptor. In kind it is cell-based, CHO. This is another data set of the same source.
Test [11] deals with T7, Cholecystokinin receptor type A (Homo sapiens, UniProt P32238, T117V/T118S). Type of test: cell-based, CHO.
The target of test [12] is T8, Cholecystokinin receptor type A (Homo sapiens, UniProt P32238, L356H). Type of test: cell-based, CHO.
Test [13] has as its target T7, Cholecystokinin receptor type A. In kind it is cell-based, CHO. The source holds these as a separate data set.
In test [14] the target is T4, Cholecystokinin receptor type A. Type of test: cell-based. To be noted: cho. The source holds these as a separate data set.
Test [15] concerns the target T3, Cholecystokinin receptor type A. Type of test: cell-based, CHO. This is another data set of the same source.
Test [16] addresses T6, Gastrin/cholecystokinin type B receptor. Type of test: cell-based, CHO. This is another data set of the same source.
For test [17], the target named is T4, Cholecystokinin receptor type A. In kind it is cell-based. Particulars: cho. This is another data set of the same source.
In test [18] the target is T8, Cholecystokinin receptor type A. In kind it is cell-based, CHO. This is another data set of the same source.

The structures appear in SMILES notation. Activity calls are given as the source filed them. No cut-off for these calls is given here. Bounds are passed on as bounds.

T3 sequence (P32238 whole entry N98T): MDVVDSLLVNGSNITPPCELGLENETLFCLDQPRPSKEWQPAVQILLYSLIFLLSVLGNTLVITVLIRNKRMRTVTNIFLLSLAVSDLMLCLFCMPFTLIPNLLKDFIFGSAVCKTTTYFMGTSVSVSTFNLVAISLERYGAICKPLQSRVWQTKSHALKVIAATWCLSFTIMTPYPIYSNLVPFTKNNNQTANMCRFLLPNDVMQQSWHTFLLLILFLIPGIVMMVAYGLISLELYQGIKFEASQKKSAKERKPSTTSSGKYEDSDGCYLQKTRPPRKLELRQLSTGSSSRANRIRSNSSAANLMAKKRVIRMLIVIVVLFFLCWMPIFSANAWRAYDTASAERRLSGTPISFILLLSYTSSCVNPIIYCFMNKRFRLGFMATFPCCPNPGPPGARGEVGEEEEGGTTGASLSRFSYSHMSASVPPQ
T7 sequence (P32238 whole entry T117V/T118S): as the sequence (P32238 whole entry N98T) above, with T98N, T117V, T118S counted along it
T8 sequence (P32238 whole entry L356H): as the sequence (P32238 whole entry N98T) above, with T98N, L356H counted along it

Regarding `O=C(CN1C(=O)C(NC(=O)Nc2ccccc2)C(=O)N(c2ccccc2)c2ccccc21)Nc1ccccc1` (stereo not given), the result in test [1] was inactive. In addition, in [2], the inhibition result is “inactive”. Besides, the IC50 result in test [3] (cho) and in test [4] was “Not Active” throughout.

For the molecule `CC(C)N(C(=O)CN1C(=O)[C@H](NC(=O)Nc2cccc(C(=O)O)c2)C(=O)N(c2ccccc2)c2ccccc21)c1ccccc1`, the outcome in [1] was inactive. In addition, the EC50 result is “Not Active” in test [5] and 0.8 nM in test [6]. The IC50 in test [7] came out at 105 nM; in [8] it was 5.6 nM; in test [9], 128 nM; in [10] it was 2.7 nM.

Regarding `COc1ccc(N(C)C(=O)CN2C(=O)C(NC(=O)Nc3ccccc3)C(=O)N(c3ccccc3)c3ccccc32)cc1` (stereo not given), the result in [1] was inactive. Also, the inhibition result in test [2] was “inactive”. Also, the IC50 is 334 nM in [11]; 153 nM in test [12]; 48.6 nM in test [8]; 50.2 nM in test [13]; 875 nM in test [3] (read-out: IC50); 151 nM in test [14]. Also, the IC50 in test [15] is 40.3 nM; in test [16], 20.3 nM; in [17] it was greater than 1000 nM; in test [4] it was “Not Active”; in test [18], 233 nM. For the same molecule, the EC50 in test [6] came to 90 nM.
